Screening results (PubChem)
In the library only some 1.8% were active in any assay of this set; here they are far more common.
CHRM4 PAM – human M4 muscarinic receptor positive allosteric modulators, primary screen, CHO-K1 cells, Fluo-8 calcium fluorescence; CHO-K1 hM4/Gqi5, ACh EC20; 0% = ACh EC20, 100% = maximal ACh; activation, % at 3 µM; actives 0.4% (n = 360,000); AID 624126, 2012;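 active = activation above its plate's cutoff, the mean activation of sample wells plus 3 SD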
CHRM4 agonist – human M4 muscarinic receptor agonists, primary screen, CHO-K1 cells, Fluo-8 calcium fluorescence; CHO-K1 hM4/Gqi5; vehicle 0%, full acetylcholine response 100%; activation, % at 3 µM; actives 0.14% (n = 360,000); AID 624127, 2012;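 active = activation above the run mean over all test wells plus 3 SD, cut at about 32% in these data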;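 note: peak over basal fluorescence ratio per well then scaled between controls; 0% = DMSO wells and 100% = acetylcholine at EC100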
CHRM5 agonist – human M5 muscarinic receptor agonists, primary screen, CHO-K1 cells, Fluo-8 calcium fluorescence | activation, % at 3 µM | CHO-K1 hM5 cells; 0% DMSO wells, 100% maximal acetylcholine response | actives 0.19% (n = 360,000) | AID 624037, 2012 | Muscarinic acetylcholine receptor M5 (Homo sapiens), P08912;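 active = activation above the run's mean over test compounds plus 3 SD, cut at about 23% in these data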;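 note: signal is peak over basal fluorescence ratio across the kinetic read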
Target sequence (P08912 whole entry, looked up): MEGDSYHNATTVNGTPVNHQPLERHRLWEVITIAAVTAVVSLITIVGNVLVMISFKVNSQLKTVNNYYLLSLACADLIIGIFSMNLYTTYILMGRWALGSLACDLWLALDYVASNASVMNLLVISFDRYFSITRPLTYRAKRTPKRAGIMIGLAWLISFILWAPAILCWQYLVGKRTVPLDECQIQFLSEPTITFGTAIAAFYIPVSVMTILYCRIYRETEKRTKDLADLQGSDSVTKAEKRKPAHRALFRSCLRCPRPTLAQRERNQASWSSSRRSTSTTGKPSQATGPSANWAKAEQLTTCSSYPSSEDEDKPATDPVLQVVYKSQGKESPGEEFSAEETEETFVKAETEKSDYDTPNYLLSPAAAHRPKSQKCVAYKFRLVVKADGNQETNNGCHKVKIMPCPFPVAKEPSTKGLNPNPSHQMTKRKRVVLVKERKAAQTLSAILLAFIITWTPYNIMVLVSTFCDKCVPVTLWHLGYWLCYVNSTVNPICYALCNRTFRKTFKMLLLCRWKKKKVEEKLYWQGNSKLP
M5 PAM – human M5 muscarinic receptor positive allosteric modulators, primary screen, CHO-K1 cells, Fluo-8 calcium fluorescence | AID 624038, 2012 | Muscarinic acetylcholine receptor M5 (Homo sapiens), P08912 | CHO-K1 hM5, ACh EC20 PAM; 0% = ACh EC20, 100% = ACh EC100 | actives 0.3% (n = 360,000) | activation, % at 3 µM;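 active = activation above the run cutoff, the mean activation of all test compounds plus 3 SD, cut at about 18% in these data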
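Test system: CHO-K1 hM5 cells / Doses: single-point, 3 µM nominal / Times: Post-acetylcholine fluorescence recording 140 s / Technique: Fluo-8 calcium fluorescence / Measure: Max/basal fluorescence ratio as % of EC20–EC100 ACh window / Benchmarks: low control EC20 acetylcholine (0%), high control EC100 acetylcholine (100%) / Replicates: one well per compound, no replicates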
CHRM4 antagonist – human M4 muscarinic receptor antagonists, primary screen, CHO cells, Fluo-8 calcium fluorescence. Muscarinic acetylcholine receptor M4 (Homo sapiens), P08173. inhibition, % at 3 µM. actives 0.73% (n = 360,000). CHO-hM4 cells, ACh EC80. AID 624125, 2012;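 active = inhibition above its plate's cutoff, the mean inhibition of sample wells plus 3 SD, cut at about 27% in these data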;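 note: 0% = acetylcholine EC80 with DMSO and 100% = DMSO without agonist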
CHRM5 antagonist – human M5 muscarinic receptor antagonists, primary screen, CHO cells, Fluo-8 calcium fluorescence. inhibition, % at 3 µM. CHO-hM5 cells, ACh EC80. actives 0.59% (n = 360,000);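 active = inhibition above a per-plate cutoff, the mean of that plate's test compounds plus 3 SD, cut at about 27% in these data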;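 note: 0% = acetylcholine EC80 with DMSO and 100% = DMSO without agonist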
Starred values were filed as active, the others as inactive.

For CCC(=O)N1CCC1(C)C(=O)Nc1ncc(C)s1 (configuration not stated) the results were CHRM4 PAM 19.3*, CHRM4 agonist 0.8, CHRM5 agonist 2.7, M5 PAM -0.4, CHRM4 antagonist -13.3 and CHRM5 antagonist 9.9.
Cc1ccc(-c2csc(NC(=O)c3ccco3)n2)cc1C was read as CHRM4 PAM 1.3, CHRM4 agonist 1.3, CHRM5 agonist 25.8*, M5 PAM 5.8, CHRM4 antagonist 5.5 and CHRM5 antagonist 8.2.
`CC(C)(C)S(=O)(=O)c1cnc(N2CCCCC2)nc1N` gave CHRM4 PAM -18.5, CHRM4 agonist 0.4, CHRM5 agonist -2.7, M5 PAM -2.1, CHRM4 antagonist 5.0 and CHRM5 antagonist 6.1.
For CN1CCN(S(=O)(=O)c2ccc(NC(=O)Nc3cccc(Cl)c3)cc2)CC1 the results were CHRM4 PAM -8.2, CHRM4 agonist 12.9, CHRM5 agonist 2.6, M5 PAM -3.2, CHRM4 antagonist 28.6* and CHRM5 antagonist 12.5.
`O=C(O)c1ccccc1NS(=O)(=O)c1ccc(NN=Cc2ccccc2F)c([N+](=O)[O-])c1` gave CHRM4 PAM 23.7*, CHRM4 agonist -0.9, CHRM5 agonist 1.0, M5 PAM 9.6, CHRM4 antagonist -18.7 and CHRM5 antagonist -5.7.
`CCNCCC(=O)N1c2ccccc2Sc2ccc(C(F)(F)F)cc21` gave CHRM4 PAM -16.5, CHRM4 agonist 3.9, CHRM5 agonist -21.4, M5 PAM -33.2, CHRM4 antagonist 95.7* and CHRM5 antagonist 99.8*.
Screening COc1ccc(CNC(C)C23CC4CC(CC(C4)C2)C3)c(OC)c1OC (configuration not stated) returned CHRM4 PAM -4.3, CHRM4 agonist 5.6, CHRM5 agonist -4.7, M5 PAM 9.0, CHRM4 antagonist 4.0 and CHRM5 antagonist 2.2.
O=C(NCC1CCCO1)c1cccs1 (configuration not stated) was read as CHRM4 PAM 35.6*, CHRM4 agonist 0.6, CHRM5 agonist 3.9, M5 PAM 2.1, CHRM4 antagonist 5.5 and CHRM5 antagonist -6.0.
CCOc1cc(CNCCc2ccc(S(N)(=O)=O)cc2)ccc1OCc1ccccc1 was read as CHRM4 PAM -20.0, CHRM4 agonist 20.0, CHRM5 agonist -3.8, M5 PAM -16.0, CHRM4 antagonist 18.8 and CHRM5 antagonist 12.5.
CC1(C)CC(=O)C=C(c2ccc(-c3ccc(OC(F)(F)F)cc3)cc2)C1=O was read as CHRM4 PAM 3.3, CHRM4 agonist 2.5, CHRM5 agonist 2.0, M5 PAM 3.3, CHRM4 antagonist -9.7 and CHRM5 antagonist -2.1.
Screening CN1NC(c2ccccc2)NN(C)C1=O returned CHRM4 PAM 5.9, CHRM4 agonist 2.6, CHRM5 agonist 0.5, M5 PAM -2.8, CHRM4 antagonist 0.9 and CHRM5 antagonist 4.6.
For COc1ccc(N2CCN(S(=O)(=O)c3ccc4c(c3)CC(C)N4C(=O)C3CC3)CC2)cc1 (configuration not stated) the results were CHRM4 PAM -6.0, CHRM4 agonist 0.3, CHRM5 agonist -3.0, M5 PAM -12.6, CHRM4 antagonist 7.7 and CHRM5 antagonist 27.0*.
COC(=O)c1ccc2nc(-c3ccc(F)cc3)c(CC3CCCCC3)n2c1 was read as CHRM4 PAM 0.8, CHRM4 agonist -1.2, CHRM5 agonist 3.6, M5 PAM -3.4, CHRM4 antagonist -7.5 and CHRM5 antagonist 1.4.
For O=C1/C(=C\c2ccccc2)CN(C(=O)CCN2CCCCC2)C/C1=C/c1ccccc1 the results were CHRM4 PAM -9.7, CHRM4 agonist 4.4, CHRM5 agonist -10.2, M5 PAM -3.0, CHRM4 antagonist 19.6 and CHRM5 antagonist 7.5.
For Cc1nc2nc(C)n(CCN3CCOCC3)c(=O)c2c(-c2cccc([N+](=O)[O-])c2)c1C(=O)CCCCCCCCCCN1CCC(c2ccccc2)(c2ccccc2)CC1 the results were CHRM4 PAM -12.3, CHRM4 agonist 20.8, CHRM5 agonist -5.7, M5 PAM -44.0, CHRM4 antagonist 94.6* and CHRM5 antagonist 95.8*.
`O=C(CSc1nc(-c2ccccc2)cc(=O)[nH]1)N1CCOCC1` gave CHRM4 PAM 7.5, CHRM4 agonist 0.7, CHRM5 agonist -4.5, M5 PAM 0.8, CHRM4 antagonist -5.8 and CHRM5 antagonist 39.7*.
Screening CCOc1cccc(-c2ccc3nncn3c2)c1 returned CHRM4 PAM 0.5, CHRM4 agonist 1.2, CHRM5 agonist -0.3, M5 PAM -2.7, CHRM4 antagonist -4.5 and CHRM5 antagonist 5.5.
`Cc1cnc(-c2nc3ccccc3n2C(C(=O)NC(C)(C)C)c2ccccc2)cn1` (configuration not stated) gave CHRM4 PAM 1.7, CHRM4 agonist -0.3, CHRM5 agonist 0.8, M5 PAM -2.4, CHRM4 antagonist 1.0 and CHRM5 antagonist 2.5.
`CC1(C(=O)NCc2ccc(Cl)cc2)CCN1C(=O)Cc1cccs1` (configuration not stated) gave CHRM4 PAM 5.6, CHRM4 agonist 0.7, CHRM5 agonist -1.8, M5 PAM 1.9, CHRM4 antagonist -9.8 and CHRM5 antagonist 1.4.
For CC(=O)N1CCCc2cc(S(=O)(=O)N3CCCC(C(=O)N4CCN(c5cc(C)ccc5C)CC4)C3)ccc21 (configuration not stated) the results were CHRM4 PAM -26.6, CHRM4 agonist 36.6*, CHRM5 agonist 1.8, M5 PAM -18.3, CHRM4 antagonist -13.8 and CHRM5 antagonist 20.5.
CCOc1cc(-c2noc(CCC(=O)NCC3CCCO3)n2)ccc1OC (configuration not stated) was read as CHRM4 PAM 0.7, CHRM4 agonist 0.9, CHRM5 agonist -2.9, M5 PAM -4.2, CHRM4 antagonist 0.3 and CHRM5 antagonist -2.4.
Screening O=C(NC(=S)Nc1ccc(CN2CCCCC2)cc1)c1cccc(OCc2ccccc2)c1 returned CHRM4 PAM -27.1, CHRM4 agonist 7.1, CHRM5 agonist -16.8, M5 PAM -33.1, CHRM4 antagonist 39.0* and CHRM5 antagonist 47.6*.
